These results are taken from the RNAGym collection of RNA variant scans (doi:10.1038/s41586-018-0170-7).

B1: tRNA (parent)
chain: GUUCCGUUGGCGUAAUGGUAACGCGUCUCCCUCCUAAGGAGAAGACUGCGGGUUCGAGUCCCGUACGGAACG

The variants in the data set derive from B1. The data set can be described thus: yeast fitness, log relative to wild type (ln ratio); higher = fitter; tRNA-Arg(CCU), competitive growth, 37 C, 1 M NaCl. In a few lines: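 For each genotype, fitness is defined as the natural log of its generation number over the wild type's. The tRNA-Arg(CCU) variant library was on a HIS3 centromeric plasmid in BY4742 with the chromosomal gene removed, and pools were first grown 4 generations in SC-HIS at 30 °C and then ~6.5 generations (~26.5 h) in SC-HIS 1M NaCl at 37 °C. Generations were calculated from OD-scaled log2 output/input frequency, weighted by inverse variance across replicates, using counts from 125 bp paired-end Illumina sequencing.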
Regarding G1A G6U C27U A43C C46U C66U A70G, the “yeast fitness (ln)” value was -0.387.
Turning to U2C C27U A43C C46U A69G A70G C71U, the “yeast fitness (ln)” value is -0.0222.
On to G1A U2G G6A A43C A69G C71U, for which the “yeast fitness (ln)” value was -0.506.
For U2G G6U C27U A69G A70G, the “yeast fitness (ln)” value was -0.246.
For the variant G1A A70U, the “yeast fitness (ln)” value is -0.044.
On to G1A U2G G6U A43C C46U C66A A70G C71U, for which the “yeast fitness (ln)” value is -0.153.
As for G6A C27U A43C A69G A70U C71U, the “yeast fitness (ln)” value is -0.238.
As to G6A C27U C66A A70G C71U, the “yeast fitness (ln)” value was -0.364.
Take U2G G6U C66U A69G A70G C71U: the “yeast fitness (ln)” value was -0.235.
Consider U2G C27U C46U C66A A69G A70U C71U, for which the “yeast fitness (ln)” value was -0.383.
As for G1A U2G G6U C27U C46U C66U A70G, the “yeast fitness (ln)” value was -0.437.
In the case of G1A U2G G6U A70U, the “yeast fitness (ln)” value was -0.166.
Turning to G1A G6A C66A A70U, the “yeast fitness (ln)” value was -0.0411.
On to U2C G6A C27U A43C A69G A70U, for which the “yeast fitness (ln)” value is -0.215.
Consider G1A U2G C27U C66A A70G C71U, for which the “yeast fitness (ln)” value is -0.306.
As for U2G G6U C46U C66A, the “yeast fitness (ln)” value was -0.0648.
For G6U C27U A43C C46U C66U A70G, the “yeast fitness (ln)” value was -0.255.
Turning to U2C G6A A69G A70U, the “yeast fitness (ln)” value was -0.0533.
As to U2G G6U A43C C46U C66U A69G A70G, the “yeast fitness (ln)” value is -0.267.
G6U C46U C66A A69G A70U: the “yeast fitness (ln)” value was -0.302.
Take G6U C46U C66A A69G A70G: the “yeast fitness (ln)” value is -0.00994.
On to G1A G6A C66U A69G A70U, for which the “yeast fitness (ln)” value is -0.102.
Turning to U2C G6A A43C C46U C71U, the “yeast fitness (ln)” value was -0.0721.
Take G1A G6U C46U C66A A70G: the “yeast fitness (ln)” value was -0.225.
For the variant U2G C27U C66U, the “yeast fitness (ln)” value is -0.0998.
On to U2G G6U C27U C46U C66U A70G, for which the “yeast fitness (ln)” value is -0.176.
With G1A U2G G6U C27U A43C C66U A70U C71U the figure was -0.429.
With G1A U2G G6A C46U A69G C71U the figure was -0.193; with U2G C27U A43C A69G A70G, -0.238.
As for G6U C27U A43C C46U A70G C71U, the “yeast fitness (ln)” value is -0.337.
For U2G C27U A43C C46U, the “yeast fitness (ln)” value was -0.0622.
For G1A U2G G6U C27U C46U C66U C71U the value was -0.285; for G1A U2C G6U C27U C46U C66U C71U, -0.196.
For G1A C27U A43C C46U the value was -0.131.
As to G1A U2G G6U C27U A43C C66U A69G A70G, the “yeast fitness (ln)” value is -0.337.
Consider G1A G6U C27U A43C C46U A70G, for which the “yeast fitness (ln)” value is -0.385.
Turning to U2C G6A A43C C46U A69G A70G C71U, the “yeast fitness (ln)” value was -0.101.
On to G1A U2G G6U A43C C66A A70U, for which the “yeast fitness (ln)” value is -0.282.
With G1A G6A A43C the figure was -0.204; with U2G G6U A43C A70U C71U, -0.215; with U2G G6A C27U C46U C66U, -0.206.
In the case of G1A G6A C27U C66A A70U, the “yeast fitness (ln)” value is -0.139.
For the variant G1A U2G G6A C27U C66U A69G A70G, the “yeast fitness (ln)” value is -0.431.
As for G6A A43C C66U A69G C71U, the “yeast fitness (ln)” value is -0.51.
For G1A C27U C46U C66A, the “yeast fitness (ln)” value is -0.151.
In the case of G1A C46U C66U A70U C71U, the “yeast fitness (ln)” value is -0.214.
G1A U2G G6U A43C C66A A69G A70G C71U: the “yeast fitness (ln)” value is -0.412.
In the case of U2G G6A C27U C46U A70G C71U, the “yeast fitness (ln)” value was -0.207.
In the case of G6A C27U A43C A69G A70G C71U, the “yeast fitness (ln)” value is -0.371.
With G1A U2C G6A C66U A70U the figure was -0.0837; with U2C G6U C46U C66A A69G A70U, -0.143.
As to G6U C46U C66U A69G A70U C71U, the “yeast fitness (ln)” value is -0.434.
For G1A U2G G6U C27U A43C A69G A70U C71U, the “yeast fitness (ln)” value is -0.494.
Regarding U2G G6U C66A A69G C71U, the “yeast fitness (ln)” value is -0.101.
For G6U C27U A43C C66A C71U the value was -0.425; for U2G A43C C46U A69G A70G C71U, -0.12.
As to U2G A43C C46U C66U A69G A70U C71U, the “yeast fitness (ln)” value was -0.413.
G1A A43C C66A C71U: the “yeast fitness (ln)” value is -0.275.
Consider G1A U2G C66U A69G A70G, for which the “yeast fitness (ln)” value is -0.243.
For G6U C46U C66A A69G A70U C71U the value was -0.418; for U2C C46U C66U A69G C71U, -0.145; for G6U C27U A43C C46U A70U C71U, -0.336.
For G1A G6A C46U C66A C71U the value was -0.258.
With G1A U2G G6A C27U C46U C66U A69G C71U the figure was -0.332; with G6A C46U C66A A69G A70G C71U, -0.185; with U2G A43C C46U A69G, -0.0675.
For the variant G1A U2G, the “yeast fitness (ln)” value is -0.0263.
U2C G6U C27U A43C A70U: the “yeast fitness (ln)” value was -0.2.
As for G1A A43C C46U A70G, the “yeast fitness (ln)” value is -0.166.
For G6U C27U C66U A69G A70G the value was -0.306; for G1A U2G G6A C27U C46U C66U A69G A70U C71U, -0.542; for C27U A43C C46U C66U A70G C71U, -0.206.
As for G1A U2G G6A C27U A70G, the “yeast fitness (ln)” value was -0.339.
For G1A G6U C27U C46U C66U, the “yeast fitness (ln)” value is -0.313.
Turning to G1A G6U C27U A43C C66A A70G, the “yeast fitness (ln)” value was -0.33.
With G1A U2C G6U C46U C66U A69G A70G, the “yeast fitness (ln)” value was -0.183.
G1A U2G G6U C46U A70G: the “yeast fitness (ln)” value was -0.282.
Turning to C27U C46U C66U A70U C71U, the “yeast fitness (ln)” value is -0.197.
As to A43C C71U, the “yeast fitness (ln)” value was -0.038.
For G6U A43C C46U A69G the value was -0.176.
Turning to G1A U2C C27U C66U, the “yeast fitness (ln)” value is -0.191.
Regarding G1A C27U C66U A69G A70U, the “yeast fitness (ln)” value was -0.295.
With G1A U2G G6U C66A A70U C71U the figure was -0.0122.
